In ChEMBL document CHEMBL3860041, “Synthesis, biological evaluation and molecular modeling study of some new methoxylated 2-benzylthio-quinazoline-4(3H)-ones as nonclassical antifolates” (Bioorg Med Chem Lett, 2016):
In brackets after ≈: the same amount, converted by molar mass.

What was measured:
[1] = molecular target: T1, Dihydrofolate reductase (Bos taurus, UniProt P00376); experiment: Inhibition of bovine liver DHFR preincubated for 2 mins followed by addition of FH2 as substrate and NADPH
T1 sequence (P00376 whole entry): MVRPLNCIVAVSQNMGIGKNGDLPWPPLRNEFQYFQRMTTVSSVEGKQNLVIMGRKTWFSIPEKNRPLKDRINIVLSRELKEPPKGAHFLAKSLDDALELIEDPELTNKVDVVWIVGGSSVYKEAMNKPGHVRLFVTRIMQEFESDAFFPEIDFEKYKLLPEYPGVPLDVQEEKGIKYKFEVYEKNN

[2] = test system: Staphylococcus aureus; experiment: Antimicrobial activity against Staphylococcus aureus IFO 3060 at 200 ug/disc measured after 24 hrs by agar disc-diffusion method; assay type: functional; conditions: IFO 3060, 24 h, read-out: DIZ
[3] = test system: Bacillus subtilis; experiment: Antimicrobial activity against Bacillus subtilis IFO 3007 at 200 ug/disc measured after 24 hrs by agar disc-diffusion method; assay type: functional; conditions: IFO 3007, 24 h, read-out: DIZ
[4] = test system: Escherichia coli; experiment: Antimicrobial activity against Escherichia coli IFO 3301 at 200 ug/disc measured after 24 hrs by agar disc-diffusion method; assay type: functional; conditions: IFO 3301, 24 h, read-out: DIZ
[5] = test system: Pseudomonas aeruginosa; experiment: Antimicrobial activity against Pseudomonas aeruginosa IFO 3448 at 200 ug/disc measured after 24 hrs by agar disc-diffusion method; assay type: functional; conditions: IFO 3448, 24 h, read-out: DIZ
[6] = test system: Candida albicans; experiment: Antimicrobial activity against Candida albicans IFO 0583 at 200 ug/disc measured after 48 hrs by agar disc-diffusion method; assay type: functional; conditions: IFO 0583, 48 h, read-out: DIZ
[7] = test system: Staphylococcus aureus; experiment: Antimicrobial activity against Staphylococcus aureus IFO 3060 measured after 24 hrs by microdilution method; assay type: functional
[8] = test system: Bacillus subtilis; experiment: Antimicrobial activity against Bacillus subtilis IFO 3007 measured after 24 hrs by microdilution method; assay type: functional
[9] = test system: Pseudomonas aeruginosa; experiment: Antimicrobial activity against Pseudomonas aeruginosa IFO 3448 measured after 24 hrs by microdilution method; assay type: functional
[10] = test system: Escherichia coli; experiment: microbe, parasite or virus in culture; conditions: IFO 3301, 24 h
[11] = Growth inhibition of human CNS cancer cells after 48 hrs by SRB assay; assay type: functional; conditions: Cancer cell lines
Procedure, shortened: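 Five-log dose range against NCI tumor cell lines, monitoring GI50, TGI and LC50 for each cell line; MG-MID values derived across the panel; 5-fluorouracil positive control.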

[12] = Growth inhibition of human leukemia cells after 48 hrs by SRB assay; assay type: functional; conditions: Leukemia cell
Procedure, shortened: (§1)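 Follow-up NCI panel testing over a 5-log dose range for each cell line. GI50, TGI and LC50 were monitored, with 5-fluorouracil run as the positive control. Values are grouped by tumour subpanel.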

[13] = Growth inhibition of human non-small cell lung cancer cells after 48 hrs by SRB assay; assay type: functional; conditions: Cancer cell lines; procedure, shortened: as §1
[14] = Growth inhibition of human colon cancer cells after 48 hrs by SRB assay; assay type: functional; conditions: Cancer cell lines; procedure, shortened: as §1
[15] = Growth inhibition of human melanoma cells after 48 hrs by SRB assay; assay type: functional; conditions: Melanoma cell; procedure, shortened: as §1
[16] = Growth inhibition of human ovarian cancer cells after 48 hrs by SRB assay; assay type: functional; conditions: Cancer cell lines; procedure, shortened: as §1
[17] = Growth inhibition of human renal cancer cells after 48 hrs by SRB assay; assay type: functional; conditions: Cancer cell lines; procedure, shortened: as §1
[18] = Growth inhibition of human prostate cancer cells after 48 hrs by SRB assay; assay type: functional; conditions: Cancer cell lines; procedure, shortened: as §1
[19] = Growth inhibition of human breast cancer cells after 48 hrs by SRB assay; assay type: functional; conditions: Cancer cell lines; procedure, shortened: as §1

Molecule: COc1cc(CSc2nc3ccc(Cl)cc3c(=O)n2-c2ccc(C)cc2)cc(OC)c1OC
- IC50 [1]: 3000 nM

Molecule: COc1ccc(CSc2nc3ccc(C)cc3c(=O)n2-c2ccccc2OC)cc1
- IC50 [1]: 900 nM

Molecule: COc1ccc(CSc2nc3ccc(C)cc3c(=O)n2-c2ccc(Cl)cc2)cc1
- IC50 [1]: 100 nM

Molecule: COc1cc2nc(SCc3cc(OC)c(OC)c(OC)c3)n(-c3ccccc3)c(=O)c2cc1OC
- IC50 [1]: 900 nM
- zone of inhibition at 200 µg/disc [2]: 15 mm
- zone of inhibition at 200 µg/disc [3]: 19 mm
- zone of inhibition at 200 µg/disc [4]: 18 mm
- zone of inhibition at 200 µg/disc [5]: 16 mm
- zone of inhibition at 200 µg/disc [6]: 8 mm
- MIC ([7]; IFO 3060, 24 h): 8 µg/mL (≈ 16.2 µM)
- MIC ([8]; IFO 3007, 24 h): 8 µg/mL (≈ 16.2 µM)
- MIC ([9]; IFO 3448, 24 h): 8 µg/mL (≈ 16.2 µM)
- MIC [10]: 8 µg/mL (≈ 16.2 µM)

Molecule: COc1ccc(CSc2nc3ccc(C)cc3c(=O)n2-c2ccccc2)cc1
- IC50 [1]: 100 nM
- zone of inhibition at 200 µg/disc [2]: 18 mm
- zone of inhibition at 200 µg/disc [3]: 22 mm
- zone of inhibition at 200 µg/disc [4]: 16 mm
- zone of inhibition at 200 µg/disc [5]: 12 mm
- zone of inhibition at 200 µg/disc [6]: 8 mm
- MIC ([7]; IFO 3060, 24 h): 4 µg/mL (≈ 10.3 µM)
- MIC ([8]; IFO 3007, 24 h): 2 µg/mL (≈ 5.15 µM)
- MIC [10]: 8 µg/mL (≈ 20.6 µM)

Molecule: COc1ccccc1-n1c(SCc2cc(OC)c(OC)c(OC)c2)nc2ccc(C)cc2c1=O
- IC50 [1]: 1000 nM

Molecule: Clc1ccccc1C(c1ccccc1)(c1ccccc1)n1ccnc1 [CLOTRIMAZOLE]
- zone of inhibition at 200 µg/disc [6]: 21 mm

Molecule: COc1ccc(CSc2nc3ccc(Cl)cc3c(=O)n2-c2ccc(OC)cc2OC)cc1
- IC50 [1]: 1000 nM
- zone of inhibition at 200 µg/disc [2]: 15 mm
- zone of inhibition at 200 µg/disc [3]: 18 mm
- zone of inhibition at 200 µg/disc [4]: 8 mm
- zone of inhibition at 200 µg/disc [5]: 8 mm
- zone of inhibition at 200 µg/disc [6]: 8 mm
- MIC ([7]; IFO 3060, 24 h): 8 µg/mL (≈ 17.1 µM)
- MIC ([8]; IFO 3007, 24 h): 4 µg/mL (≈ 8.53 µM)

Molecule: COc1ccc(CSc2nc3ccc(Cl)cc3c(=O)n2-c2ccccc2OC)cc1
- IC50 [1]: 800 nM

Molecule: COc1cc2nc(SCc3cc(OC)c(OC)c(OC)c3)n(-c3ccc(Cl)cc3)c(=O)c2cc1OC
- IC50 [1]: 900 nM
- zone of inhibition at 200 µg/disc [2]: 22 mm
- zone of inhibition at 200 µg/disc [3]: 26 mm
- zone of inhibition at 200 µg/disc [4]: 18 mm
- zone of inhibition at 200 µg/disc [5]: 12 mm
- zone of inhibition at 200 µg/disc [6]: 8 mm
- MIC ([7]; IFO 3060, 24 h): 4 µg/mL (≈ 7.56 µM)
- MIC ([8]; IFO 3007, 24 h): 2 µg/mL (≈ 3.78 µM)
- MIC [10]: 8 µg/mL (≈ 15.1 µM)

Molecule: COc1ccc(CSc2nc3ccc(Cl)cc3c(=O)n2-c2ccc(OC)cc2)cc1
- IC50 [1]: 100 nM

Molecule: COc1ccc(CSc2nc3ccc(C)cc3c(=O)n2Cc2ccccc2)cc1
- IC50 [1]: 10 nM

Molecule: COc1cc(CSc2nc3ccc(Cl)cc3c(=O)n2-c2ccc(Cl)cc2)cc(OC)c1OC
- IC50 [1]: 2000 nM

Molecule: COc1ccc(CSc2nc3cc(OC)c(OC)cc3c(=O)n2-c2ccc(Cl)cc2)cc1
- IC50 [1]: 6000 nM
- zone of inhibition at 200 µg/disc [2]: 20 mm
- zone of inhibition at 200 µg/disc [3]: 18 mm
- zone of inhibition at 200 µg/disc [4]: 15 mm
- zone of inhibition at 200 µg/disc [5]: 8 mm
- zone of inhibition at 200 µg/disc [6]: 8 mm
- MIC ([7]; IFO 3060, 24 h): 4 µg/mL (≈ 8.53 µM)
- MIC ([8]; IFO 3007, 24 h): 4 µg/mL (≈ 8.53 µM)
- MIC [10]: 8 µg/mL (≈ 17.1 µM)

Molecule: COc1ccc(-n2c(SCc3cc(OC)c(OC)c(OC)c3)nc3cc(OC)c(OC)cc3c2=O)cc1
- IC50 [1]: 1200 nM

Molecule: COc1ccc(-n2c(SCc3cc(OC)c(OC)c(OC)c3)nc3cc(OC)c(OC)cc3c2=O)c(OC)c1
- IC50 [1]: 3000 nM

Molecule: COc1ccc(CSc2nc3ccc(Cl)cc3c(=O)n2-c2ccccc2)cc1
- IC50 [1]: 20 nM
- zone of inhibition at 200 µg/disc [2]: 14 mm
- zone of inhibition at 200 µg/disc [3]: 16 mm
- zone of inhibition at 200 µg/disc [4]: 8 mm
- zone of inhibition at 200 µg/disc [5]: 8 mm
- zone of inhibition at 200 µg/disc [6]: 8 mm

Molecule: O=c1[nH]cc(F)c(=O)[nH]1 [FLUOROURACIL]
- TGI [11]: > 100000 nM
- TGI [12]: > 100000 nM
- CC50 ([12]; read-out: LC50 (the source's name)): > 100000 nM
- GI50 [13]: > 100000 nM
- TGI [13]: > 100000 nM
- GI50 [14]: 8400 nM
- TGI [14]: > 100000 nM
- GI50 [15]: 70600 nM
- TGI [15]: > 100000 nM
- GI50 [16]: 61400 nM
- TGI [16]: > 100000 nM
- GI50 [17]: 45600 nM
- TGI [17]: > 100000 nM
- GI50 [18]: 22700 nM
- TGI [18]: > 100000 nM
- GI50 [19]: 76400 nM
- TGI [19]: > 100000 nM

Molecule: COc1ccc(CSc2nc3cc(OC)c(OC)cc3c(=O)n2Cc2ccccc2)cc1
- IC50 [1]: 800 nM

Molecule: COc1ccc(CSc2nc3ccc(Cl)cc3c(=O)n2-c2ccc(C)cc2)cc1
- IC50 [1]: 4000 nM

Molecule: COc1ccc(CSc2nc3cc(OC)c(OC)cc3c(=O)n2-c2ccc(OC)cc2)cc1
- IC50 [1]: 800 nM

Molecule: COc1ccc(CSc2nc3cc(OC)c(OC)cc3c(=O)n2-c2ccccc2OC)cc1
- IC50 [1]: 600 nM

Molecule: COc1ccc(CSc2nc3ccc(Cl)cc3c(=O)n2Cc2ccccc2)cc1
- IC50 [1]: 1100 nM

Molecule: COc1ccc(CSc2nc3cc(OC)c(OC)cc3c(=O)n2-c2ccccc2)cc1
- IC50 [1]: 4000 nM
- zone of inhibition at 200 µg/disc [2]: 24 mm
- zone of inhibition at 200 µg/disc [3]: 26 mm
- zone of inhibition at 200 µg/disc [4]: 14 mm
- zone of inhibition at 200 µg/disc [5]: 8 mm
- zone of inhibition at 200 µg/disc [6]: 12 mm
- MIC ([7]; IFO 3060, 24 h): 2 µg/mL (≈ 4.6 µM)
- MIC ([8]; IFO 3007, 24 h): 2 µg/mL (≈ 4.6 µM)
- MIC [10]: 8 µg/mL (≈ 18.4 µM)

Molecule: COc1ccc(-n2c(SCc3cc(OC)c(OC)c(OC)c3)nc3ccc(Cl)cc3c2=O)c(OC)c1
- IC50 [1]: 4000 nM

Molecule: COc1cc2nc(SCc3cc(OC)c(OC)c(OC)c3)n(-c3ccc(C)cc3)c(=O)c2cc1OC
- IC50 [1]: 1200 nM

Molecule: COc1ccc(CSc2nc3cc(OC)c(OC)cc3c(=O)n2-c2ccc(C)cc2)cc1
- IC50 [1]: 2000 nM

Molecule: COc1ccc(CSc2nc3ccc(C)cc3c(=O)n2-c2ccc(OC)cc2OC)cc1
- IC50 [1]: 700 nM

Molecule: COc1ccc(CSc2nc3ccc(Cl)cc3c(=O)n2-c2ccc(Cl)cc2)cc1
- IC50 [1]: 3000 nM

Molecule: COc1ccc(CSc2nc3ccc(C)cc3c(=O)n2-c2ccc(OC)cc2)cc1
- IC50 [1]: 1200 nM

Molecule: COc1cc(CSc2nc3ccc(C)cc3c(=O)n2-c2ccc(Cl)cc2)cc(OC)c1OC
- IC50 [1]: 900 nM

Molecule: COc1cc(CSc2nc3ccc(C)cc3c(=O)n2-c2ccc(C)cc2)cc(OC)c1OC
- IC50 [1]: 1500 nM

Molecule: COc1ccc(CSc2nc3ccc(C)cc3c(=O)n2-c2ccc(C)cc2)cc1
- IC50 [1]: 1000 nM

Molecule: O=C(O)c1cn(C2CC2)c2cc(N3CCNCC3)c(F)cc2c1=O [CIPROFLOXACIN]
- zone of inhibition at 200 µg/disc [2]: 32 mm
- zone of inhibition at 200 µg/disc [3]: 35 mm
- zone of inhibition at 200 µg/disc [4]: 38 mm
- zone of inhibition at 200 µg/disc [5]: 36 mm
- MIC ([7]; IFO 3060, 24 h): 0.5 µg/mL (≈ 1.51 µM)
- MIC ([8]; IFO 3007, 24 h): 0.5 µg/mL (≈ 1.51 µM)
- MIC ([9]; IFO 3448, 24 h): 1 µg/mL (≈ 3.02 µM)

Molecule: GENTAMICIN
- MIC [7]: 2 µg/mL
- MIC [8]: 2 µg/mL
- MIC [9]: 1 µg/mL
